The text below walks through data of ChEMBL document CHEMBL4513216, “Probing the Open Global Health Chemical Diversity Library for Multistage-Active Starting Points for Next-Generation Antimalarials” (ACS Infect Dis, 2020).

The data set is described as follows: Toxicity liver stage against HepG2, at 10uM. In kind it is cell-based. Also noted: test concentration 10 uM, cell line HepG2-A16-CD81EGFP. The following applies: human, HepG2-A16-CD81EGFP cells; read-out: INHIBITION
In short, it runs like this: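 Uninfected HepG2-A16-CD81EGFP cells, 3 × 10^3 per well, 1536-well, plated on prespotted compound at 10 μM final, parasite-free screening media added to match infected plates; puromycin 10 μM positive, DMSO 0.5% negative; run in parallel with 48 h PbLuc assay at 37 °C, 5% CO2; viability by CellTiter-Glo luminescence, normalized to controls.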

Turning to `COC(=O)[C@@H]1CN(C(=O)NC(C)C)CCN1S(=O)(=O)c1ccccc1`, the cytotoxicity at 10 µM was 2.17%.
For `Cc1cc(NC(C)c2nncn2C2CCCC2)n2nc(C)cc2n1` (stereo not given), the cytotoxicity at 10 µM worked out at 5.99%.
With `CCC(CC)C(O)CNC(=O)Cc1c[nH]c2ncccc12` (stereo not given), the cytotoxicity at 10 µM is 0.476%.
As to `O=S(=O)(c1c(N2CCCC2)ccc2nonc12)N1CCCC1`, the cytotoxicity at 10 µM was 5.95%.
`CN1CCNC(=O)C1CC(=O)NCCc1cnn(-c2ccccc2)c1` (stereo not given): the cytotoxicity at 10 µM turned out to be 2.53%.
Consider `CC(C)n1ccnc1C1CCCN(c2ccccn2)C1` (stereo not given), for which the cytotoxicity at 10 µM was 1.28%.
`Cn1ccc(CN2CCC(NC(=O)NC3CCCCC3)CC2)cc1=O`: the cytotoxicity at 10 µM is -6.26%.
`CC1(C)Cc2c(cnn2-c2ccccc2)C(NC2CCSCC2)C1` (stereo not given): the cytotoxicity at 10 µM is -186%.
With `O=C(c1ccc[nH]1)N1CCc2c(COCC3CC3)cncc2C1`, the cytotoxicity at 10 µM is 5.71%.
Consider `Cc1cc(-c2cc(S(=O)(=O)N3C[C@H](C4CC4)[C@@H](N)C3)c(C)s2)on1`, for which the cytotoxicity at 10 µM was 3.37%.
On to `Cc1ccc(CN2CCN(CC(=O)Nc3ccc4nsnc4c3)CC2)o1`, for which the cytotoxicity at 10 µM was -17.5%.
Turning to `c1cc(CN2C[C@H](OCC3CCOCC3)[C@H]3COC[C@H]32)co1`, the cytotoxicity at 10 µM was -4.8%.
Turning to `CCNc1ncc(C(=O)N2CCOC(CCCC(C)C)C2)cn1` (stereo not given), the cytotoxicity at 10 µM came to 10.3%.
To `CC(C)N1CCC(Cc2cnc(-c3cccc(C(=O)O)c3)cn2)C1` (stereo not given) belongs -2.27%; to `CC(C)c1cc(C2CCCN2Cc2nc(-c3ccco3)no2)no1` (stereo not given), -3.45%.
In the case of `COc1ncc(NCc2csc(-c3ccco3)n2)cc1C(N)=O`, the cytotoxicity at 10 µM was -17.9%.
With `O=C(N[C@@H]1CNCCC[C@H]1O)c1ccc(OCCN2CCCC2)cc1`, the cytotoxicity at 10 µM was -0.155%.
As for `Cn1ccnc1COc1ccc(CO)cc1`, the cytotoxicity at 10 µM is -5.05%.
Next, `c1cc(CNCC2CNc3ccnn3C2)cc(Cn2cccn2)c1` (stereo not given): -19%; `COc1cccc(CNc2cnn(CC(F)F)c2)c1`: -7.16%.
In the case of `COc1c(C)cnc(CN2CCn3c(C)nnc3C2)c1C`, the cytotoxicity at 10 µM is -4.97%.
Turning to `O=S(=O)(NC1=NCN(CCc2ccccc2)CN1)c1ccc(F)cc1`, the cytotoxicity at 10 µM stood at 3.47%.
Consider `CCc1nnsc1C(=O)N1CCCC(c2nc3ccccc3[nH]2)C1` (stereo not given), for which the cytotoxicity at 10 µM was 4.52%.
In the case of `CN(C)C(=O)CN1CCC2(CCCN(Cc3ccsc3)C2)C1=O` (stereo not given), the cytotoxicity at 10 µM was -106%.
As to `CC(C)(C)CCCC(=O)NS(=O)(=O)CC1CC1`, the cytotoxicity at 10 µM was -6.19%.
As to `O=S(=O)(C1CC1)N1CCC2(CN(c3ncccn3)C2)C1`, the cytotoxicity at 10 µM is -98.4%.
For the compound `COCCNc1cc(C2CCCNC2)ccn1` (stereo not given), the cytotoxicity at 10 µM was -7.17%.
As for `CN(c1cccnn1)C1CCN(C(=O)Cc2c[nH]c3ccccc23)CC1`, the cytotoxicity at 10 µM is -20.1%.
As for `CC(C)(C)c1n[nH]c(C2CN(C(=O)c3cc(Cl)c[nH]3)CCO2)n1` (stereo not given), the cytotoxicity at 10 µM was -10.6%.
For the compound `O=C(COc1ccc2c(c1)CCC2)N1CCCC(n2cccn2)C1` (stereo not given), the cytotoxicity at 10 µM is -2.58%.
With `CCOC(=O)c1cnn(C2CCN(C(=O)CC3C=CCC3)CC2)c1N` (stereo not given), the cytotoxicity at 10 µM is 7.87%.
Regarding `CC1(C)COCCN1C(=O)CCc1nc(-c2ccccn2)no1`, the cytotoxicity at 10 µM was -4.59%.
On to `CCCn1nnc2c(sc3nc(N4CCOCC4)c4c(c32)CCC4)c1=O`, for which the cytotoxicity at 10 µM worked out at 1.74%.
Consider `CC(C)NC(=O)N1CCC2(CC1)[C@@H]1CN(C(=O)N(C)C)C[C@@H]1C(=O)N2C`, for which the cytotoxicity at 10 µM was 4.32%.
As to `O=C(O)[C@@H]1CN(C(=O)CCCc2ccc(F)cc2)C[C@H]1C1CC1`, the cytotoxicity at 10 µM amounted to 0.832%.
For the compound `NC(=O)C(Nc1ccc(Cl)cc1)c1ccc(F)cc1` (stereo not given), the cytotoxicity at 10 µM was -0.82%.
Next, `Cc1cc(N2CC(c3n[nH]c4nccnc34)C2)ncn1`: -11.2%.
As to `O=C([C@@H]1C[C@@H]2CCN(C3CCOCC3)C[C@H]2O1)N1CCCC1`, the cytotoxicity at 10 µM came out at 4.5%.
Consider `Cn1ccnc1C(=O)N[C@@H]1CN(Cc2cccs2)[C@@H]2CCCO[C@@H]21`, for which the cytotoxicity at 10 µM amounted to 3.16%.
Turning to `O=C(CO)N1CCCn2nnc(Cn3cccn3)c2C1`, the cytotoxicity at 10 µM was 6.59%.
Turning to `CC(C)OCCCNC(=O)CS(=O)(=O)Cc1ccc(C(C)(C)C)cc1`, the cytotoxicity at 10 µM is 4.92%.
Turning to `CC(C)Cc1nc(CN2CC(=O)N(C)c3ccccc3C2=O)no1`, the cytotoxicity at 10 µM was -6.7%.
With `CC(NC(=O)NCCn1ccnc1)c1ccc2c(c1)CCC(=O)N2` (stereo not given), the cytotoxicity at 10 µM was -18.1%.
Next, `CCN1CCN(C2CCN(CCOc3ccc(F)cc3)CC2)C1=O`: -5.38%; `O=C(c1c[nH]c(=O)cn1)N1C[C@H]2CC[C@@H](C1)N(Cc1ccccc1)C2`: -126%.
Turning to `Cc1cccc(NC(=O)[C@@H]2CCCN2Cc2nnc(C(C)C)n2C)n1`, the cytotoxicity at 10 µM is 5.81%.
To `CSCc1cccc(S(=O)(=O)N2CCC(C)CC2)c1` belongs 13.1%; to `CC1CCN(C(=O)c2ccnc(-n3cncn3)c2)c2ccccc21` (stereo not given), 13%; to `Cc1nn(C)c(N2CCOCC2)c1CNC1CCOc2ccccc21` (stereo not given), -7.44%.
As for `Cc1noc(C2(C)CCN(C(=O)C(C)C)CC2)n1`, the cytotoxicity at 10 µM was -5.14%.
For `CCN1CCn2c(C)cnc2C12CCN(C(=O)C(C)C)CC2`, the cytotoxicity at 10 µM amounted to 3.06%.
For `Cc1nn(CC(O)CN2CCC(C)CC2)c(=O)c(C#N)c1C` (stereo not given), the cytotoxicity at 10 µM came out at 5.84%.
`CCN1CCC(CC(=O)N2CCc3sc(C(=O)N(C)C)cc3C2)CC1`: the cytotoxicity at 10 µM was -21.1%.
Consider `CC(C#N)CNS(=O)(=O)c1ccc(Br)c(F)c1` (stereo not given), for which the cytotoxicity at 10 µM was -12.3%.
In the case of `Cc1cc(-c2nccn2CCN2CCCCC2CO)oc1C` (stereo not given), the cytotoxicity at 10 µM worked out at 0.264%.
For the compound `Cc1nn(C)c(C)c1C1COCCN1c1ncncc1Br` (stereo not given), the cytotoxicity at 10 µM was -8.9%.
To `Cc1cc(C(=O)N2C[C@@H]3CCCO[C@@H]3[C@H](N3CCOCC3)C2)c(C)[nH]1` belongs 4.5%.
Take `Cc1noc(C)c1CN1CCCC(CN(C(=O)OC(C)(C)C)C(C)C)C1` (stereo not given): the cytotoxicity at 10 µM amounted to 2.42%.
On to `Cc1cc(C)n(CC2CCCN2CC(=O)N(C)CCC#N)n1` (stereo not given), for which the cytotoxicity at 10 µM was -14.8%.
As for `Cc1nc(C)n(CCNC(=O)C2(C)CC(c3ccccc3)=NO2)n1` (stereo not given), the cytotoxicity at 10 µM came to 7.92%.
As for `O=C(c1ccco1)N1CCCC2(CN(Cc3ccoc3)CCO2)C1` (stereo not given), the cytotoxicity at 10 µM is -2.59%.
For `O=C(NC1CC1)C1CN(Cc2ccc3c(c2)OCCO3)CCN1` (stereo not given), the cytotoxicity at 10 µM was -3.22%.
On to `CSc1ccc(CNC(c2ccc(F)cc2)c2nccn2C)cc1` (stereo not given), for which the cytotoxicity at 10 µM was -10.8%.
In the case of `CN(C)CCn1ccnc1C1CCN(C(=O)CCc2cccnc2)CC1`, the cytotoxicity at 10 µM was -2.21%.
With `Cc1ccc(CC(=O)N2CCc3nnc(N(C)C)cc3C2)s1`, the cytotoxicity at 10 µM was -9.01%.
As for `Cc1cc(Cc2ccc(S(=O)(=O)N3CCSCC3)cc2)c(=O)[nH]n1`, the cytotoxicity at 10 µM was -10%.
As to `Cc1cc(C)cc(OCCC(=O)N2CCCC(n3cncn3)C2)c1` (stereo not given), the cytotoxicity at 10 µM was -3.76%.
Consider `COc1ccc(CC(=O)N(C)c2cccnc2N(C)C)c(Cl)c1`, for which the cytotoxicity at 10 µM was determined as 5.71%.
Regarding `Cc1cccc(CN2C(=O)CC[C@@H]3[C@H]2CCN3C(=O)c2ccsc2)n1`, the cytotoxicity at 10 µM is -85.7%.
To `CC(C)NC(=O)[C@H]1C[C@H]2OCC[C@H]2N(Cc2ccc3ccccc3n2)C1` belongs -56.3%.
